Assay results as given in ChEMBL document CHEMBL3856250, “Discovery of 6-Fluoro-5-(R)-(3-(S)-(8-fluoro-1-methyl-2,4-dioxo-1,2-dihydroquinazolin-3(4H)-yl)-2-methylphenyl)-2-(S)-(2-hydroxypropan-2-yl)-2,3,4,9-tetrahydro-1H-carbazole-8-carboxamide (BMS-986142): A Reversible Inhibitor of Bruton's Tyrosine Kinase (BTK) Conformationally Constrained by Two …” (J Med Chem, 2016).
Calls of active or inactive are those of the source. The calls are words filed in the database; no cut-off is given here.

Columns and labels:
[1] = Drug metabolism in mouse assessed as metabolite 13c formation at 10 mg/kg, iv or po; format: ADME, organism-based; conditions: in vivo
[2] = AUC in mouse at 10 mg/kg; format: ADME, organism-based; conditions: in vivo
[3] = Cmax in mouse at 10 mg/kg, iv or po; format: ADME, organism-based; conditions: in vivo
Mus musculus [4] = experiment: Anti-autoimmune activity in lupus prone NZB/WF1 mouse model assessed as protection against inflammatory infiltration at 10 mg/kg, po administered qd for 16 weeks; format: functional, organism-based
Mus musculus [5] = experiment: Anti-autoimmune activity in lupus prone NZB/WF1 mouse model assessed as reduction in immune complex deposits at 10 mg/kg, po administered qd for 16 weeks; format: functional, organism-based
Mus musculus [6] = experiment: Anti-autoimmune activity in lupus prone NZB/WF1 mouse model assessed as protection against glomerular nephritis at 10 mg/kg, po administered qd for 16 weeks; format: functional, organism-based
Mus musculus [7] = experiment: Anti-autoimmune activity in lupus prone NZB/WF1 mouse model assessed as protection against tubulo-interstitial nephritis at 10 mg/kg, po administered qd for 16 weeks; format: functional, organism-based
[8] = Clearance in mouse at 10 mg/kg, iv or po; format: ADME, organism-based; conditions: in vivo
[9] = biological target: T1, Tyrosine-protein kinase BTK (Homo sapiens, UniProt Q06187); experiment: Inhibition of BTK in human Ramos-B cells assessed as suppression of BCR/anti-IgM-stimulated Ca2+ flux after 1 hr incubation in dark by FLIPR1 assay
[10] = biological target: T1, Tyrosine-protein kinase BTK
[11] = biological target: T1, Tyrosine-protein kinase BTK; experiment: Inhibition of BTK in human whole blood assessed as suppression of BCR/anti-IgM/IgG-stimulated CD69 surface expression after 18 hrs with agitation by FITC-staining based FACS analysis; format: tissue-based
[12] = Stability of the compound in methanol at 37 degC after 3 days; format: physicochemical; conditions: 72 h
Homo sapiens [13] = species on record: Homo sapiens; experiment: Selectivity ratio of IC50 for JAK2 (unknown origin) to IC50 for full length recombinant human His-tagged BTK expressed in baculovirus
[14] = Drug metabolism in mouse plasma assessed as compound-6 formation after 4 hrs by HPLC analysis; format: ADME, cell-free
Outline: (§1)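 Atropisomer distribution was followed in plasma from multiple species incubated at 37 °C over 4 h.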

[15] = Drug level in cynomolgus monkey plasma treated with 4-(3-(S)-(8-Fluoro-1-methyl-2,4-dioxo-1,2-dihydroquinazolin-3(4H)-yl)-2-methylphenyl)7-(2-hydroxypropan-2-yl)-9H-carbazole-1-carboxamide after 4 hrs by HPLC analysis; format: ADME, Macaca fascicularis; outline: as §1
[16] = Drug metabolism in rat plasma assessed as compound-6 formation after 4 hrs by HPLC analysis; format: ADME, cell-free; outline: as §1
[17] = Stability of the compound in methanol at 37 degC assessed as kinetic half life; format: physicochemical
[18] = Drug level in rat plasma treated with 4-(3-(S)-(8-Fluoro-1-methyl-2,4-dioxo-1,2-dihydroquinazolin-3(4H)-yl)-2-methylphenyl)7-(2-hydroxypropan-2-yl)-9H-carbazole-1-carboxamide after 1 hr by HPLC analysis; format: ADME; outline: as §1
[19] = Cmax in mouse at 5 mg/kg; format: ADME, organism-based; design: dose 5 mg/kg; conditions: in vivo
[20] = Drug metabolism in dog plasma assessed as compound-6 formation after 4 hrs by HPLC analysis; format: ADME, cell-free, Canis lupus familiaris; outline: as §1
[21] = Drug level in human plasma treated with 4-(3-(S)-(8-Fluoro-1-methyl-2,4-dioxo-1,2-dihydroquinazolin-3(4H)-yl)-2-methylphenyl)7-(2-hydroxypropan-2-yl)-9H-carbazole-1-carboxamide after 4 hrs by HPLC analysis; format: ADME; outline: as §1
[22] = AUC in mouse at 5 mg/kg; format: ADME, organism-based; conditions: in vivo
[23] = Protein binding in human serum; format: ADME; conditions: read-out: PPB (converted)
Mus musculus [24] = experiment: Anti-autoimmune activity in lupus prone NZB/WF1 mouse model assessed as protection against tubulo-interstitial nephritis at 30 mg/kg, po administered qd for 16 weeks; format: functional, organism-based
Outline: (§2)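 Female NZB/WF1 mice, 24 weeks old, were randomized (n = 12 per group) after baseline body weight, proteinuria and serum dsDNA titers were measured. They were dosed by oral gavage once daily for 16 weeks in 80:20 PEG400/water vehicle, with prednisolone 10 mg/kg as the comparator arm. Health was monitored routinely, and weight, proteinuria and anti-dsDNA titers were measured every 3 weeks.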

Mus musculus [25] = experiment: Anti-autoimmune activity in lupus prone NZB/WF1 mouse model assessed as protection against glomerular nephritis at 30 mg/kg, po administered qd for 16 weeks; format: functional, organism-based; outline: as §2
Mus musculus [26] = experiment: Anti-autoimmune activity in lupus prone NZB/WF1 mouse model assessed as reduction in immune complex deposits at 30 mg/kg, po administered qd for 16 weeks; format: functional, organism-based; outline: as §2
Mus musculus [27] = experiment: Anti-autoimmune activity in lupus prone NZB/WF1 mouse model assessed as protection against inflammatory infiltration at 30 mg/kg, po administered qd for 16 weeks; format: functional, organism-based; outline: as §2
Mus musculus [28] = experiment: Antiathritis activity in anticollagen antibody-induced arthritis BALB/c mouse model assessed as reduction in LPS-induced bone resorption in right hind paws at 5 and 20 mg/kg, po qd followed by LPS addition on day 3 measured after 11 days relative to control; format: functional, organism-based
Mus musculus [29] = experiment: Anti-autoimmune activity in lupus prone NZB/WF1 mouse model assessed as inhibition of increase in severe proteinuria at 30 mg/kg, po administered qd for 16 weeks; format: functional, organism-based; outline: as §2
Homo sapiens [30] = species on record: Homo sapiens; experiment: Inhibition of Na+ channel (unknown origin) at 10 uM at 1 Hz by patch clamp assay
Homo sapiens [31] = species on record: Homo sapiens; experiment: Inhibition of Na+ channel (unknown origin) at 10 uM at 4 Hz by patch clamp assay
Mus musculus [32] = experiment: Anti-autoimmune activity in lupus prone NZB/WF1 mouse model assessed as protection from disease-related death at 30 mg/kg, po administered qd for 16 weeks; format: functional, organism-based; outline: as §2
Mus musculus [33] = experiment: Antiathritis activity in anticollagen antibody-induced arthritis BALB/c mouse model assessed as reduction in LPS-induced inflammation in right hind paws at 5 and 20 mg/kg, po qd followed by LPS addition on day 3 measured after 11 days relative to control; format: functional, organism-based
Homo sapiens [34] = species on record: Homo sapiens; experiment: Inhibition of Ca2+ channel (unknown origin) at 10 uM by patch clamp assay
[35] = Stability in plasma (unknown origin) at 37 degC after 5 days; format: ADME, cell-free; conditions: 120 h
[36] = Stability of the compound in methanol at 37 degC after 5 days; format: physicochemical; conditions: 120 h
[37] = Drug level in mouse treated with 3-Chloro-4-(R)-(3-(S)-(8-fluoro-1-methyl-2,4-dioxo-1,2-dihydroquinazolin-3(4H)-yl)-2-methylphenyl)-7-(2-hydroxypropan-2-yl)-9H-carbazole-1-carboxamide assessed as compound formation; format: ADME; conditions: in vivo
[38] = Drug level in dog treated with 3-Chloro-4-(R)-(3-(S)-(8-fluoro-1-methyl-2,4-dioxo-1,2-dihydroquinazolin-3(4H)-yl)-2-methylphenyl)-7-(2-hydroxypropan-2-yl)-9H-carbazole-1-carboxamide assessed as compound formation; format: ADME, Canis lupus familiaris; conditions: in vivo
[39] = Drug level in rat treated with 3-Chloro-4-(R)-(3-(S)-(8-fluoro-1-methyl-2,4-dioxo-1,2-dihydroquinazolin-3(4H)-yl)-2-methylphenyl)-7-(2-hydroxypropan-2-yl)-9H-carbazole-1-carboxamide assessed as compound formation; format: ADME; conditions: in vivo

T1 sequence (Q06187 whole entry): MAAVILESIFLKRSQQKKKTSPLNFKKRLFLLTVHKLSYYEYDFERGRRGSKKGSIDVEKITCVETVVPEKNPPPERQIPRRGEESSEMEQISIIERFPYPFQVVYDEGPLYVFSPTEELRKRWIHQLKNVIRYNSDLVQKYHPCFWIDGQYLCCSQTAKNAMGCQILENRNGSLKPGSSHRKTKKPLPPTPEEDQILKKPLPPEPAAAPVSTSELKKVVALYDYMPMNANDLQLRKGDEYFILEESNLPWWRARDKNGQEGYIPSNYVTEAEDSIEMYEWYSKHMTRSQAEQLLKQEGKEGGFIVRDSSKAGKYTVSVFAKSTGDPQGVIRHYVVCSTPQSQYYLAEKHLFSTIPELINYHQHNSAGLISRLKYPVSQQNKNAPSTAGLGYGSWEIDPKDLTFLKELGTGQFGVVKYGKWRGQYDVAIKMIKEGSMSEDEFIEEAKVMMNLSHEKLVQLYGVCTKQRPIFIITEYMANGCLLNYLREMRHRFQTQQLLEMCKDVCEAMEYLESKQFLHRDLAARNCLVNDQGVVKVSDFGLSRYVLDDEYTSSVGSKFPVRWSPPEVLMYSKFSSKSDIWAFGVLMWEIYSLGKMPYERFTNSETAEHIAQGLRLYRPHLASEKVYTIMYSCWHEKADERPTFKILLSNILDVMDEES

SMILES	AUC [2] [µM·h]	Cmax [3] [µM]	IC50 [9] [nM]	IC50 [10] [nM]	IC50 [11] [nM]	Ratio IC50 (Homo sapiens [13])	also measured
Cc1c(-c2c(F)cc(C(N)=O)c3[nH]c4cc(C(C)(C)O)ccc4c23)cccc1-n1c(=O)c2cccc(F)c2n(C)c1=O	28	5.5	–	–	–	–	Drug metabolism [1]: Metabolite_Detected
C[C@]12C=CC(=O)C=C1CC[C@@H]1[C@@H]2[C@@H](O)C[C@@]2(C)[C@H]1CC[C@]2(O)C(=O)CO	–	–	–	–	–	–	Activity (Mus musculus [4]): Active; Activity (Mus musculus [5]): Active; Activity (Mus musculus [6]): Active; Activity (Mus musculus [7]): Active
Cc1c(-c2c(Cl)cc(C(N)=O)c3[nH]c4c(c23)CC[C@H](C(C)(C)O)C4)cccc1-n1c(=O)c2cccc(F)c2n(C)c1=O	25	4.5	–	–	–	–	CL [8]: 15%
Cc1cc(C(N)=O)c2[nH]c3cc(C(C)(C)O)ccc3c2c1-c1cccc(-n2c(=O)c3cccc(F)c3n(C)c2=O)c1C	48	6.3	17	0.65	240	–	–
Cc1c(-c2ccc(C(N)=O)c3[nH]c4cc(C(C)(C)O)ccc4c23)cccc1-n1c(=O)c2ccccc2n(C)c1=O	–	–	–	2.6	460	–	Stability [12]: Stable
Cc1c(-c2ccc(C(N)=O)c3[nH]c4c(c23)CC[C@@H](C(C)(C)O)C4)cccc1-n1c(=O)c2cccc(F)c2n(C)c1=O	–	–	190	11	–	180	–
Cc1c(-c2c(F)cc(C(N)=O)c3[nH]c4c(c23)CC[C@@H](C(C)(C)O)C4)cccc1-n1c(=O)c2cccc(F)c2n(C)c1=O	–	–	36	–	150	910	–
Cc1c(-c2ccc(C(N)=O)c3[nH]c4cc(C(C)(C)O)ccc4c23)cccc1-n1c(=O)c2cccc(F)c2n(C)c1=O	–	–	–	–	–	–	Drug metabolism [14]: Metabolite_Notdetected; Drug uptake [15]: Active; Drug metabolism [16]: Metabolite_Notdetected; half-life [17]: 1.15 h; Drug uptake [18]: Active; Stability [12]: Stable; Cmax [19]: 2.2 µM; Drug metabolism [20]: Metabolite_Notdetected; Drug uptake [21]: Active; AUC [22]: 25 µM·h; fraction unbound [23]: < 0.01
Cc1c(-c2ccc(C(N)=O)c3[nH]c4cc(C(C)(C)O)ccc4c23)cccc1-n1cnc2ccccc2c1=O	80	–	–	–	–	–	–
Cc1c(-c2c(F)cc(C(N)=O)c3[nH]c4c(c23)CC[C@H](C(C)(C)O)C4)cccc1-n1c(=O)c2cccc(F)c2n(C)c1=O [BMS-986142]	–	–	750	25	–	–	–
Cc1c(-c2c(F)cc(C(N)=O)c3[nH]c4c(c23)CC[C@H](C(C)(C)O)C4)cccc1-n1c(=O)c2cccc(F)c2n(C)c1=O (atropisomer R)	–	–	–	–	–	> 10000	Activity (Mus musculus [24]): Active; Activity (Mus musculus [25]): Active; Activity (Mus musculus [26]): Active; Activity (Mus musculus [27]): Active; Activity (Mus musculus [28]): Active; inhibition (Mus musculus [29]): Active; inhibition (Homo sapiens [30]): 10%; inhibition (Homo sapiens [31]): 13%; Activity (Mus musculus [32]): Active; Activity (Mus musculus [33]): Active; inhibition (Homo sapiens [34]): 40%
Cc1c(-c2c(Cl)cc(C(N)=O)c3[nH]c4cc(C(C)(C)O)ccc4c23)cccc1-n1c(=O)c2cccc(F)c2n(C)c1=O	41	4.7	–	–	–	–	Stability [35]: Stable; Stability [36]: Stable
Cc1c(-c2c(C#N)cc(C(N)=O)c3[nH]c4cc(C(C)(C)O)ccc4c23)cccc1-n1c(=O)c2cccc(F)c2n(C)c1=O	0.31	0.12	6	–	120	7100	–
Cc1c(-c2ccc(C(N)=O)c3[nH]c4c(c23)CC[C@H](C(C)(C)O)C4)cccc1-n1c(=O)c2cccc(F)c2n(C)c1=O	16	3.6	63	2.7	380	740	–
Cc1c(-c2c(Cl)cc(C(N)=O)c3[nH]c4cc(C(C)(C)O)ccc4c23)cccc1-n1c(=O)[nH]c2c(F)cccc2c1=O	–	–	–	1.6	–	–	Drug metabolism [37]: Metabolite_Detected; Drug metabolism [38]: Metabolite_Detected; Drug metabolism [39]: Metabolite_Detected
